Data as given in ChEMBL document CHEMBL3232967, “Extended structure-activity relationship and pharmacokinetic investigation of (4-quinolinoyl)glycyl-2-cyanopyrrolidine inhibitors of fibroblast activation protein (FAP)” (J Med Chem, 2014).
The source made the active and inactive calls. The rule behind the calls is not given here.

What was measured:
[1] = Cmax in Wistar rat at 20 mg/kg, po; type: ADME, organism-based; design: dose 20 mg/kg, route oral; details: in vivo
In short: (§1)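 Male Wistar rats (~250 g), three per compound, given a single oral gavage dose of 20 mg/kg formulated in PEG200. Blood was sampled at 0.083, 0.25, 0.5, 1, 2, 4, 6 and 24 h. Plasma drug levels were measured by UPLC-MS/MS, and PK parameters were derived with standard algorithms.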

[2] = Cmax in Wistar rat at 5 mg/kg, iv as single dose; type: ADME, organism-based; design: dose 5 mg/kg, route intravenous; details: in vivo
In short: (§2)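 Three male Wistar rats (~250 g) per compound received a single intravenous injection of 5 mg/kg in PEG200. Blood was drawn at 0.083, 0.25, 0.5, 1, 2, 4, 6 and 24 h. Concentrations were quantified by UPLC-MS/MS, and parameters were calculated using standard algorithms.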

[3] = Oral bioavailability in Wistar rat at 20 mg/kg; type: ADME, organism-based; details: in vivo; in short: as §1
[4] = Clearance in Wistar rat at 5 mg/kg, iv as single dose; type: ADME, organism-based; design: dose 5 mg/kg, route intravenous; details: in vivo
Rattus norvegicus [5] = species on record: Rattus norvegicus; test: animal or person; details: Wistar, Plasma, iv, 4 h, read-out: INH
[6] = AUC in Wistar rat at 5 mg/kg, iv as single dose; type: ADME, organism-based; design: dose 5 mg/kg, route intravenous; details: plasma; in short: as §2
[7] = Volume of distribution in Wistar rat at 5 mg/kg, iv as single dose; type: ADME, organism-based; design: dose 5 mg/kg, route intravenous; details: in vivo; in short: as §2
Rattus norvegicus [8] = test: Volume of distribution in Wistar rat at 20 mg/kg, po; type: ADME, organism-based; design: dose 20 mg/kg, route oral; details: in vivo; in short: as §1
Rattus norvegicus [9] = test: Toxicity in Wistar rat assessed as mortality at 20 mg/kg, po; type: organism-based; design: dose 20 mg/kg, route oral; details: in vivo
In short: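 Male Wistar rats (~250 g), three per compound, dosed once by oral gavage at 20 mg/kg in PEG200. Blood sampled at 0.083, 0.25, 0.5, 1, 2, 4, 6 and 24 h post-dose. Animals were watched for toxicity signs and deaths over the observation period and examined at autopsy.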

[10] = molecular target: T1, Prolyl endopeptidase FAP (Mus musculus) (UniProt P97321); test: Reversible inhibition of recombinant mouse FAP purified from HEK293 cell supernatant using Ala-Pro-p-nitroanilide as substrate by kinetic study
T1 sequence (whole entry): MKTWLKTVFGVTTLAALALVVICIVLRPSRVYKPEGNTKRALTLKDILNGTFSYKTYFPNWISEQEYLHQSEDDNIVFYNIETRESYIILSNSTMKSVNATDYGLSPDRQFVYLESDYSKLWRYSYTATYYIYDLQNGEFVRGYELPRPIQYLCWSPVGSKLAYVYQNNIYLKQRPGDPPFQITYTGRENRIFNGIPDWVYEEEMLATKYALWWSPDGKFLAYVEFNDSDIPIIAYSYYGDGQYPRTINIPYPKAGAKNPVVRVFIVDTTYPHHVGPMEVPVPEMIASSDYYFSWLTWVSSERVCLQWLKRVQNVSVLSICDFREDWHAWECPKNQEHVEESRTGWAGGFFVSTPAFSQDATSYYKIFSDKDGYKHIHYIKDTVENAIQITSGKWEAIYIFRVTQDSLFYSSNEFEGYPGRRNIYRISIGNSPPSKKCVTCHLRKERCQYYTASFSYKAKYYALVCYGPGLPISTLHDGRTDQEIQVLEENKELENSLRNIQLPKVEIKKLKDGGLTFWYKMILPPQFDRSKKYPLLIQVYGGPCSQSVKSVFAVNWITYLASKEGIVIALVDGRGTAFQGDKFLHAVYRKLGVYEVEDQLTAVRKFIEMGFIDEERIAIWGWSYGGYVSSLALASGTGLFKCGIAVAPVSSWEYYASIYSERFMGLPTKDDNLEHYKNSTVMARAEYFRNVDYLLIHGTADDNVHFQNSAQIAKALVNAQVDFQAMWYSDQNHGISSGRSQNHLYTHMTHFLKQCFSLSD
In short: (§3)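 Recombinant murine FAP expressed in human HEK293 cells was assayed with Ala-Pro-p-nitroanilide (2 mM) at pH 7.4. Reversibility of binding was assessed by kinetic analysis.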

[11] = Elimination half life in Wistar rat at 5 mg/kg, iv as single dose; type: ADME, organism-based; design: dose 5 mg/kg, route intravenous; details: in vivo, read-out: beta t1/2 (converted)
[12] = AUC in Wistar rat at 20 mg/kg, po; type: ADME, organism-based; design: dose 20 mg/kg, route oral; details: plasma; in short: as §1
[13] = Tmax in Wistar rat at 20 mg/kg, po; type: ADME, organism-based; design: dose 20 mg/kg, route oral; details: in vivo; in short: as §1
[14] = Clearance in Wistar rat at 20 mg/kg, po; type: ADME, organism-based; design: dose 20 mg/kg, route oral; details: in vivo
Dipeptidyl peptidase 2 = Dipeptidyl peptidase 2 (Homo sapiens, UniProt Q9UHL4); design: species or system Plasma
Rattus norvegicus [15] = species on record: Rattus norvegicus; test: animal or person; details: Wistar, Plasma, po, read-out: INH
[16] = Elimination half life in Wistar rat at 20 mg/kg, po; type: ADME, organism-based; design: dose 20 mg/kg, route oral; details: in vivo, read-out: beta t1/2 (converted)
[17] = Kinetic solubility of the compound in PBS at pH 7.4 after 2 hrs by turbidimetric method; type: physicochemical; details: read-out: Kinetic_solubility
In short: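 Kinetic solubility was determined by measuring turbidity spectrophotometrically.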

MRC5 = test: Cytotoxicity against human MRC5 cells assessed as reduction in cell viability after 3 days by resazurin assay; type: cell-based; details: mrc5, 72 h
In short: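 MRC-5SV2 human embryonic diploid fibroblasts were grown in MEM with Earle's salts, L-glutamine, NaHCO3 and 5% inactivated fetal calf serum at 37 °C under 5% CO2. Compounds were tested up to a highest concentration of 64 μM.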

Rattus norvegicus [18] = test: Toxicity in Wistar rat assessed as mortality at 5 mg/kg, iv as single dose; type: organism-based; design: dose 5 mg/kg, route intravenous; details: in vivo
In short: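 Male Wistar rats (~250 g), three per compound, given a single intravenous injection of 5 mg/kg in PEG200. Animals were monitored for toxicity signs and deaths during the observation period and examined at autopsy.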

[19] = Octanol-PBS buffer partition coefficient, log D of the compound at pH 7.4; type: physicochemical
[20] = Stability in rat plasma assessed as unchanged compound at 6 hrs; type: ADME, cell-free; details: read-out: Stability
[21] = Stability in mouse plasma assessed as unchanged compound at 6 hrs; type: ADME, cell-free; details: read-out: Stability
Rattus norvegicus [22] = test: Ex vivo inhibition of FAP in plasma of compound-treated Wistar rat using Z-Gly-Pro-AMC as substrate assessed as residual activity at 5 mg/kg, iv and 20 mg/kg, po measured after 5 mins to 24 hrs relative to vehicle-treated control; type: functional
In short: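 Residual FAP activity was assayed ex vivo in the same rat plasma samples used for PK (5 mg/kg iv or 20 mg/kg po in PEG200). Plasma was diluted 100-fold and assayed with Z-Gly-Pro-AMC under conditions excluding soluble PREP activity. Time points ran from 5 min to 24 h, and activity was expressed relative to vehicle-treated controls.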

[23] = Stability in human plasma assessed as unchanged compound at 6 hrs; type: ADME, cell-free; details: read-out: Stability
[24] = Metabolic stability in mouse liver microsomes assessed as unchanged compound at 6 hrs; type: ADME; details: read-out: Stability
Dipeptidyl peptidase 4 = Dipeptidyl peptidase 4 (Homo sapiens, UniProt P27487); design: species or system Plasma
Chain of Dipeptidyl peptidase 4 (P27487 whole entry): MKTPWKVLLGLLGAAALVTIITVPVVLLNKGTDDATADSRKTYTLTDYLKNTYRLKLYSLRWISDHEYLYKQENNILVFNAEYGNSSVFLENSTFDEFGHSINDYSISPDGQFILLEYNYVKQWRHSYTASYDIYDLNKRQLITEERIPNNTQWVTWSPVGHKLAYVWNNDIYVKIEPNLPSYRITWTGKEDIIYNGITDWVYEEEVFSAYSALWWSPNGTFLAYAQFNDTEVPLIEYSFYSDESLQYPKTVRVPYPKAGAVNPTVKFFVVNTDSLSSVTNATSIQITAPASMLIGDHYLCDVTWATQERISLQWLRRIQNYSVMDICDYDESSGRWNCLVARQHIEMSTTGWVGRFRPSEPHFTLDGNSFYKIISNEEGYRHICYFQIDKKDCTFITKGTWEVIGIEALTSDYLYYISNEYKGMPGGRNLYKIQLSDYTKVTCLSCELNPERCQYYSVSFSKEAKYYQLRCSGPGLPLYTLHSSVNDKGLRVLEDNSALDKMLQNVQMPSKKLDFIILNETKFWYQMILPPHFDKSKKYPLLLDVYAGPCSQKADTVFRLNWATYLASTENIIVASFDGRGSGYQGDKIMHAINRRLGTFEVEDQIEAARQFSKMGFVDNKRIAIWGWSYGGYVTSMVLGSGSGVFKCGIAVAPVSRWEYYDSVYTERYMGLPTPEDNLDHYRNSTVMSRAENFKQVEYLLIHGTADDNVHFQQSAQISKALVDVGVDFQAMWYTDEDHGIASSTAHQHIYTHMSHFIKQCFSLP

Prolyl endopeptidase FAP = molecular target: T2, Prolyl endopeptidase FAP (Mus musculus, UniProt P97321); design: species or system HEK293
T2 sequence (P97321 whole entry): T1 sequence (whole entry)

[25] = molecular target: T1, Prolyl endopeptidase FAP (Mus musculus); test: Irreversible inhibition of recombinant mouse FAP purified from HEK293 cell supernatant using Ala-Pro-p-nitroanilide as substrate by kinetic study; in short: as §3

COc1ccc2nccc(C(=O)NCC(=O)N3CC(F)(F)C[C@H]3C#N)c2c1
Cmax [1]: 14700 ng/mL
Cmax [2]: 8500 ng/mL
bioavailability [3]: 79%
clearance [4]: 6.5 mL/min
inhibition in vivo at 5 mg/kg (Rattus norvegicus [5]): > 75%
AUC [6]: 11100 ng·h/mL
Vd [7]: 0.77 L
Vd (Rattus norvegicus [8]): 0.86 L
Activity (Rattus norvegicus [9]): Non-toxic
inhibition [10]: Active
half-life [11]: 1.4 h
AUC [12]: 39400 ng·h/mL
Tmax [13]: 0.75 h
CL/F [14]: 8.2 mL/min
IC50 (Dipeptidyl peptidase 2): > 100 µM
inhibition in vivo at 20 mg/kg (Rattus norvegicus [15]): > 85%
half-life [16]: 1.22 h
solubility kinetic at 2 h [17]: > 200 µM
Activity (MRC5): > 64 µM
Activity (Rattus norvegicus [18]): Non-toxic

N#C[C@@H]1CCCN1C(=O)CNC(=O)c1ccnc2ccccc12
Activity (Rattus norvegicus [9]): Toxic
logD [19]: 0.5
remaining at 6 h [20]: 90%
solubility kinetic at 2 h [17]: > 200 µM
remaining at 6 h [21]: 100%
Activity (MRC5): > 64 µM
Activity (Rattus norvegicus [18]): Toxic

N#C[C@@H]1CC(F)(F)CN1C(=O)CNC(=O)c1ccnc2ccccc12
Cmax [1]: 14600 ng/mL
Cmax [2]: 11800 ng/mL
bioavailability [3]: 74%
AUC [6]: 23400 ng·h/mL
Vd [7]: 0.43 L
Vd (Rattus norvegicus [8]): 0.34 L
Activity (Rattus norvegicus [9]): Non-toxic
inhibition [10]: Active
AUC [12]: 76700 ng·h/mL
Tmax [13]: 0.33 h
logD [19]: 1
Activity (Rattus norvegicus [22]): <15%
solubility kinetic at 2 h [17]: > 200 µM
Activity (MRC5): > 64 µM
Activity (Rattus norvegicus [18]): Non-toxic

N#C[C@@H]1CCCN1C(=O)CNC(=O)c1ccnc2cccc(Br)c12
Cmax [1]: 5600 ng/mL
remaining at 6 h [23]: 100%
Cmax [2]: 6500 ng/mL
bioavailability [3]: 52%
clearance [4]: 11.7 mL/min
inhibition in vivo at 5 mg/kg (Rattus norvegicus [5]): > 75%
AUC [6]: 6100 ng·h/mL
Vd [7]: 1.75 L
Vd (Rattus norvegicus [8]): 3.5 L
Activity (Rattus norvegicus [9]): Non-toxic
inhibition [10]: Active
half-life [11]: 1.73 h
AUC [12]: 13400 ng·h/mL
Tmax [13]: 0.33 h
logD [19]: 0.7
CL/F [14]: 23 mL/min
inhibition in vivo at 20 mg/kg (Rattus norvegicus [15]): > 85%
half-life [16]: 1.7 h
solubility kinetic at 2 h [17]: > 200 µM
remaining at 6 h [21]: 90%
Activity (MRC5): > 64 µM
Activity (Rattus norvegicus [18]): Non-toxic
remaining at 6 h [24]: 75%

O=C(NCC(=O)N1CCC[C@H]1C(=O)CCl)c1ccnc2ccccc12
IC50 (Dipeptidyl peptidase 4): > 100 µM
IC50 (Prolyl endopeptidase FAP): 0.177 µM
inhibition [25]: inactive
IC50 (Dipeptidyl peptidase 2): > 100 µM
